Data as given in ChEMBL document CHEMBL3751707, “Silicon Incorporated Morpholine Antifungals: Design, Synthesis, and Biological Evaluation” (ACS Med Chem Lett, 2015).
≈ marks a conversion by molar mass, not a printed value.

Columns and labels:
[1] = system: Candida tropicalis; test: Antifungal activity against Candida tropicalis ATCC 750 after 24 to 36 hrs by broth microdilution method; type: functional, organism-based
In short: (§1)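 CLSI broth microdilution against yeasts (M27-A3) and filamentous fungi (M38-A2). Read-outs: IC50 (concentration giving 50% growth inhibition), MIC, and MFC (minimum fungicidal concentration), all in μg/mL. Assay done twice in triplicate.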

[2] = system: Candida albicans; test: Antifungal activity against Candida albicans ATCC 10231 after 72 hrs by broth microdilution method; type: functional; conditions: ATCC 10231, 72 h; in short: as §1
[3] = system: Cryptococcus neoformans; test: Antifungal activity against Cryptococcus neoformans ATCC 34664 after 24 to 36 hrs by broth microdilution method; type: functional, organism-based; in short: as §1
[4] = system: Aspergillus niger; test: Antifungal activity against Aspergillus niger ATCC 10578 after 48 hrs by broth microdilution method; type: functional, organism-based; conditions: ATCC 10578, 48 h; in short: as §1
[5] = system: Cryptococcus neoformans; test: Antifungal activity against Cryptococcus neoformans ATCC 34664 after 72 hrs by broth microdilution method; type: functional; conditions: ATCC 34664, 72 h; in short: as §1
[6] = system: Nakaseomyces glabratus; test: Antifungal activity against Candida glabrata NCYC 388 after 24 to 36 hrs by broth microdilution method; type: functional, organism-based; in short: as §1
[7] = system: Nakaseomyces glabratus; test: Antifungal activity against Candida glabrata NCYC 388 after 72 hrs by broth microdilution method; type: functional; conditions: NCYC 388, 72 h; in short: as §1
[8] = system: Candida tropicalis; test: Antifungal activity against Candida tropicalis ATCC 750 after 72 hrs by broth microdilution method; type: functional; conditions: ATCC 750, 72 h; in short: as §1
[9] = system: Aspergillus niger; test: Antifungal activity against Aspergillus niger ATCC 10578 after 72 hrs by broth microdilution method; type: functional; conditions: ATCC 10578, 72 h; in short: as §1
[10] = system: Candida albicans; test: Antifungal activity against Candida albicans ATCC 24433 after 72 hrs by broth microdilution method; type: functional; conditions: ATCC 24433, 72 h; in short: as §1
[11] = system: Candida albicans; test: Antifungal activity against Candida albicans ATCC 24433 after 24 to 36 hrs by broth microdilution method; type: functional, organism-based; in short: as §1
[12] = system: Candida albicans; test: Antifungal activity against Candida albicans ATCC 10231 after 24 to 36 hrs by broth microdilution method; type: functional, organism-based; in short: as §1
[13] = Toxicity in human RBC assessed as hemolysis upto 128 ug/ml; type: cell-based; conditions: erythrocyte
[14] = Metabolic stability in human liver microsomes after 30 mins by LC-MS/MS analysis; type: ADME; conditions: read-out: Stability
In short: (§2)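 Test compounds were incubated 30 min with liver microsomes (human or mouse, per line), and values are reported as % metabolic stability after 30 min.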

[15] = Metabolic stability in mouse liver microsomes after 30 mins by LC-MS/MS analysis; type: ADME; conditions: read-out: Stability; in short: as §2

## CC(Cc1ccc([Si](C)(C)C)cc1)CN1CCS(=O)(=O)CC1 (stereo not drawn)
[1]
  MIC: ≥ 256 µg/mL
[2]
  MFC: ≥ 256 µg/mL
[3]
  MIC: ≥ 256 µg/mL
[4]
  MIC: ≥ 256 µg/mL
[5]
  MFC: ≥ 256 µg/mL
[6]
  MIC: ≥ 256 µg/mL
[7]
  MFC: ≥ 256 µg/mL
[8]
  MFC: ≥ 256 µg/mL
[9]
  MFC: ≥ 256 µg/mL
[10]
  MFC: ≥ 256 µg/mL
[11]
  MIC: ≥ 256 µg/mL
[12]
  MIC: ≥ 256 µg/mL

## CCC(C)(C)c1ccc(CC(C)CN2CC[Si](C)(C)CC2)cc1 (stereo not drawn)
[1]
  IC50: 13.8 µg/mL (≈ 41.6 µM)
  MIC: 64 µg/mL (≈ 193 µM)
[2]
  MFC: 64 µg/mL (≈ 193 µM)
[3]
  IC50: 1.4 µg/mL (≈ 4.22 µM)
  MIC: 2 µg/mL (≈ 6.03 µM)
[4]
  IC50: 0.16 µg/mL (≈ 0.482 µM)
  MIC: 0.5 µg/mL (≈ 1.51 µM)
[5]
  MFC: 4 µg/mL (≈ 12.1 µM)
[6]
  IC50: 1.47 µg/mL (≈ 4.43 µM)
  MIC: 4 µg/mL (≈ 12.1 µM)
[7]
  MFC: 4 µg/mL (≈ 12.1 µM)
[8]
  MFC: 256 µg/mL (≈ 772 µM)
[9]
  MFC: 64 µg/mL (≈ 193 µM)
[10]
  MFC: 16 µg/mL (≈ 48.2 µM)
[11]
  IC50: 1.68 µg/mL (≈ 5.07 µM)
  MIC: 4 µg/mL (≈ 12.1 µM)
[12]
  IC50: 0.28 µg/mL (≈ 0.844 µM)
  MIC: 0.5 µg/mL (≈ 1.51 µM)

## CC(Cc1ccc([Si](C)(C)C)cc1)CN1CCCCC1 (stereo not drawn)
[1]
  IC50: 1 µg/mL (≈ 3.45 µM)
  MIC: 4 µg/mL (≈ 13.8 µM)
[2]
  MFC: 32 µg/mL (≈ 111 µM)
[3]
  IC50: 0.0625 µg/mL (≈ 0.216 µM)
  MIC: 0.125 µg/mL (≈ 0.432 µM)
[4]
  IC50: 41.2 µg/mL (≈ 142 µM)
  MIC: 64 µg/mL (≈ 221 µM)
[5]
  MFC: 8 µg/mL (≈ 27.6 µM)
[6]
  IC50: 0.035 µg/mL (≈ 0.121 µM)
  MIC: 0.125 µg/mL (≈ 0.432 µM)
[7]
  MFC: 8 µg/mL (≈ 27.6 µM)
[8]
  MFC: 64 µg/mL (≈ 221 µM)
[13]
  Activity: Non-toxic
[9]
  MFC: 128 µg/mL (≈ 442 µM)
[10]
  MFC: 2 µg/mL (≈ 6.91 µM)
[11]
  IC50: 0.12 µg/mL (≈ 0.414 µM)
  MIC: 0.25 µg/mL (≈ 0.863 µM)
[12]
  IC50: 0.11 µg/mL (≈ 0.38 µM)
  MIC: 0.25 µg/mL (≈ 0.863 µM)

## CC(Cc1ccc(C(C)(C)C)cc1)CN1C[C@@H](C)O[C@@H](C)C1 (stereo partly drawn) [FENPROPIMORPH]
[1]
  IC50: 0.125 µg/mL (≈ 0.412 µM)
  MIC: 2 µg/mL (≈ 6.59 µM)
[2]
  MFC: 2 µg/mL (≈ 6.59 µM)
[3]
  IC50: 0.25 µg/mL (≈ 0.824 µM)
  MIC: 1 µg/mL (≈ 3.3 µM)
[4]
  IC50: 1 µg/mL (≈ 3.3 µM)
  MIC: 4 µg/mL (≈ 13.2 µM)
[5]
  MFC: 64 µg/mL (≈ 211 µM)
[6]
  IC50: 0.25 µg/mL (≈ 0.824 µM)
  MIC: 1 µg/mL (≈ 3.3 µM)
[7]
  MFC: 128 µg/mL (≈ 422 µM)
[8]
  MFC: > 256 µg/mL
[13]
  Activity: Non-toxic
[9]
  MFC: > 256 µg/mL
[10]
  MFC: 4 µg/mL (≈ 13.2 µM)
[11]
  IC50: 0.21 µg/mL (≈ 0.692 µM)
  MIC: 0.5 µg/mL (≈ 1.65 µM)
[12]
  IC50: 0.833 µg/mL (≈ 2.74 µM)
  MIC: 2 µg/mL (≈ 6.59 µM)

## CC(Cc1ccc([Si](C)(C)C)cc1)CN1CCOCC1 (stereo not drawn)
[1]
  IC50: 0.5 µg/mL (≈ 1.72 µM)
  MIC: 8 µg/mL (≈ 27.4 µM)
[2]
  MFC: 8 µg/mL (≈ 27.4 µM)
[3]
  IC50: 0.125 µg/mL (≈ 0.429 µM)
  MIC: 0.5 µg/mL (≈ 1.72 µM)
[4]
  IC50: 106 µg/mL (≈ 363 µM)
  MIC: 128 µg/mL (≈ 439 µM)
[5]
  MFC: 2 µg/mL (≈ 6.86 µM)
[14]
  remaining at 0.5 h: 26%
[6]
  IC50: 0.144 µg/mL (≈ 0.494 µM)
  MIC: 0.5 µg/mL (≈ 1.72 µM)
[7]
  MFC: 16 µg/mL (≈ 54.9 µM)
[15]
  remaining at 0.5 h: 5.1%
[8]
  MFC: 16 µg/mL (≈ 54.9 µM)
[9]
  MFC: > 256 µg/mL
[10]
  MFC: 8 µg/mL (≈ 27.4 µM)
[11]
  IC50: 0.74 µg/mL (≈ 2.54 µM)
  MIC: 1 µg/mL (≈ 3.43 µM)
[12]
  IC50: 0.26 µg/mL (≈ 0.892 µM)
  MIC: 0.5 µg/mL (≈ 1.72 µM)

## OC(Cn1cncn1)(Cn1cncn1)c1ccc(F)cc1F [FLUCONAZOLE]
[1]
  IC50: 64 µg/mL (≈ 209 µM)
  MIC: > 256 µg/mL
[2]
  MFC: 16 µg/mL (≈ 52.2 µM)
[3]
  IC50: 4.6 µg/mL (≈ 15 µM)
  MIC: 32 µg/mL (≈ 104 µM)
[4]
  IC50: > 256 µg/mL
  MIC: > 256 µg/mL
[5]
  MFC: > 256 µg/mL
[6]
  IC50: 16 µg/mL (≈ 52.2 µM)
  MIC: 128 µg/mL (≈ 418 µM)
[7]
  MFC: > 256 µg/mL
[8]
  MFC: > 256 µg/mL
[9]
  MFC: > 256 µg/mL
[10]
  MFC: 4 µg/mL (≈ 13.1 µM)
[11]
  IC50: 0.73 µg/mL (≈ 2.38 µM)
  MIC: 2 µg/mL (≈ 6.53 µM)
[12]
  IC50: 4.21 µg/mL (≈ 13.7 µM)
  MIC: 8 µg/mL (≈ 26.1 µM)

## CC(Cc1ccc(C(C)(C)C)cc1)C(=O)N1CC[Si](C)(C)CC1 (stereo not drawn)
[1]
  MIC: ≥ 256 µg/mL
[2]
  MFC: ≥ 256 µg/mL
[3]
  MIC: ≥ 256 µg/mL
[4]
  MIC: ≥ 256 µg/mL
[5]
  MFC: ≥ 256 µg/mL
[6]
  MIC: ≥ 256 µg/mL
[7]
  MFC: ≥ 256 µg/mL
[8]
  MFC: ≥ 256 µg/mL
[9]
  MFC: ≥ 256 µg/mL
[10]
  MFC: ≥ 256 µg/mL
[11]
  MIC: ≥ 256 µg/mL
[12]
  MIC: ≥ 256 µg/mL
